These results are taken from publication PMC5634614 (Molecular imaging and biology : MIB : the official …, 2017).

The nature of one series: Plasma protein binding. The series is classed as in vitro ADME.
Series [1] concerns the target T1, TSPO (Rattus norvegicus, UniProt P16257). Briefly: Radioligand displacement of [3H]PK11195 in C6 glioma cell lysate. The series is classed as binding. The conditions noted are these: for TSPO binding affinity, fold greater than 1 (DPA-714): relative to 1 (DPA-714); for TSPO binding affinity, fold greater than 2 (VUIIS1008): relative to 2.
The target of series [2] is mitochondrial TSPO (mTSPO) (Mus musculus, UniProt P50637). Put plainly: 2D 1H-15N HSQC NMR titration of TSPO with ligands. The series is classed as binding. The conditions noted are these: 5.0 mM ligand, 0.2 mM TSPO in DPC. In short, it runs like this: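 15N-labeled mitochondrial TSPO was expressed in E. coli BL21(DE3) in M9 minimal medium, then solubilized and purified in DPC detergent. 2D 1H-15N HSQC spectra were recorded with and without ligand (5.0 mM) on an 800-MHz spectrometer at 42 °C. Samples held 0.2 mM TSPO in ~2 % (w/v) DPC, 25 mM MES pH 6.0 and 100 mM NaCl.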

For series [3], the target named is T1, TSPO. The conditions noted are these: ref [18], [19], cited from earlier work.
Series [4] addresses C6-2B mitochondria (rat glioma). The conditions noted are these: C6-2B mitochondria (rat glioma) with [3H]PK11195; ref [28]; cited from earlier work.
Series [5] deals with T1, TSPO. The conditions noted are these: n = 5, prior study, ref [18], [19], cited from earlier work.

Like-named read-outs stand apart in the source and are kept apart here.

Broadly, the IC50 is the concentration needed to halve the response being measured. The Ki is the equilibrium dissociation constant of an inhibitor or competing ligand from its target. A low value points to tighter binding. For `CCc1cc(C)nc2c(CC(=O)N(CC)CC)c(-c3ccc(OCCF)cc3)nn12` [3A, N,N-diethyl-2-(7-ethyl-2-(4-(2-fluoroethoxy)-phenyl)-5-methylpyrazolo[1,5-a]pyrimidin-3-yl)acetamide], the “unbound fraction compared with DPA-714” value in the series “Plasma protein binding” is “lower unbound fraction than DPA-714”. In addition, at TSPO [1], the IC50 amounted to 0.0144 nM; the Ki came out at 0.00704 nM; the “TSPO binding affinity, fold greater than 1 (DPA-714)” value stood at 500 fold; the “TSPO binding affinity, fold greater than 2 (VUIIS1008)” value is reported as 20 fold. Moreover, the “TSPO binding affinity, fold greater than 1 (DPA-714)” value on TSPO [1] (listed as VUIIS1009A) was “approximately 500 fold”.
For the compound `CCc1cc(C)n2nc(-c3ccc(OCCF)cc3)c(CC(=O)N(CC)CC)c2n1` [3B, N,N-diethyl-2-(5-ethyl-2-(4-(2-fluoroethoxy)phenyl)-7-methylpyrazolo[1,5-a]pyrimidin-3-yl)acetamide], in “Plasma protein binding”, the “unbound fraction compared with DPA-714” value is listed as “lower unbound fraction than DPA-714” and the “unbound fraction, difference compared with 3A” value was 0.54%. For the same compound, in series [2], the “saturation of ligand-bound state of TSPO (HSQC)” value is “completely saturated the ligand-bound state”. At TSPO [1], the IC50 is 0.0194 nM; the affinity, expressed as Ki, was 0.00947 nM; the “TSPO binding affinity, fold greater than 1 (DPA-714)” value stood at 500 fold; the “TSPO binding affinity, fold greater than 2 (VUIIS1008)” value is on record as 20 fold. Moreover, the “TSPO binding affinity, fold greater than 1 (DPA-714)” value at TSPO [1] (listed as VUIIS1009B) is recorded as “approximately 500 fold”.
For the compound `CCc1cc(CC)n2nc(-c3ccc(OCCF)cc3)c(CC(=O)N(CC)CC)c2n1` [VUIIS1008], the IC50 on TSPO [3] (previously reported) was 0.3 nM.
As a reminder, the Kd is the equilibrium constant for the complex coming apart. Consider `CCC(C)N(C)C(=O)c1cc2ccccc2c(-c2ccccc2Cl)n1` (stereo not shown) [[^3H]PK11195], for which the Kd in series [4] was 5.73 ± 2.38 nM.
As for `CCc1cc(CC)n2nc(-c3ccc(OCC[18F])cc3)c(CC(=O)N(CC)CC)c2n1` [[^18F]VUIIS1008, 2-(5,7-diethyl-2-(4-(2-[(18)F]fluoroethoxy)phenyl)pyrazolo[1,5-a]pyrimidin-3-yl)-N,N-diethylacetamide], on TSPO [5] (brain), the “VT (total distribution volume from kinetic parameters)” value is 4.210 ± 1.612, the k1 is on record as 0.881 ±0.392, the k1/k2 is given as 0.855 ± 0.325 and the k2 is 2.078 ± 1.666. On TSPO [5] (brain), the k3 is 0.172 ± 0.070; the “k3/k4 (binding potential, BPND)” value is listed as 4.435 ± 1.387; the k4 is 0.037 ± 0.004. On TSPO [5] (tumor), the “VT (total distribution volume from kinetic parameters)” value is listed as 25.224 ± 10.035, the k1 was 0.709 ± 0.306, the k1/k2 is 1.902 ± 0.816 and the k2 is listed as 0.442 ± 0.101. In addition, at TSPO [5] (tumor), the k3 is recorded as 0.113 ±0.013; the “k3/k4 (binding potential, BPND)” value was 12.634 ± 1.406; the k4 is given as 0.009 ± 0.002. In addition, the “enhancement in TSPO affinity compared to 1” value on TSPO [3] (prior studies) is on record as 36 fold.
